Experimental findings from ChEMBL document CHEMBL2069203, “Cytotoxic and antibacterial beilschmiedic acids from a Gabonese species of Beilschmiedia” (J Nat Prod, 2012) are described below.

Structures are written as SMILES. In brackets after ≈: the same amount, converted by molar mass. Activity calls are given as the source filed them.

Experiment [1] deals with NCI-H460. Nature of the experiment: Cytotoxicity against human NCI-H460 cells incubated for 72 hrs by MTT assay. Type of experiment: functional, cell-based. In short, it runs like this:
(§1)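 Cells kept in RPMI-1640 with 10% FBS plus L-glutamine and HEPES, seeded at 5 × 10^2 to 5 × 10^4 cells/well and left to adhere overnight. Medium was replaced with DMSO stock diluted in medium at eight concentrations, 2−5 wells each. Camptothecin and vehicle served as controls. After 72 h at 37 °C, 5% CO2, viable cells were read by CellTiter 96 AQueous. IC50 came from dose−response curves.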
In general terms: Formazan colour is commonly taken as a measure of viable cells.

In experiment [2] the test system is Staphylococcus aureus. Nature of the experiment: Antimicrobial activity against methicillin-resistant Staphylococcus aureus isolate 108 incubated for 24 hrs by broth microdilution method. Type of experiment: functional. In short, it runs like this:
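CLSI broth microdilution on clinical MRSA isolate 108. Overnight trypticase soy broth culture diluted 1:100 in cation-adjusted Mueller-Hinton broth, grown at 37 °C to OD600 0.2, diluted 1:100 again to give 10^6 cfu/mL. Compound in DMSO diluted in medium, tested across a concentration series, 3-6 wells each. Vancomycin positive control. Incubated 24 h at 37 °C. MIC = lowest concentration preventing visible growth.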
A general note: Broth dilution looks for growth in wells or tubes with falling amounts of substance.

The test system of experiment [3] is PC-3. Nature of the experiment: Cytotoxicity against human PC3 cells incubated for 72 hrs by MTT assay. Type of experiment: functional, cell-based. In short, it runs like this: as §1
Experiment [4] concerns M14. Nature of the experiment: Cytotoxicity against human M14 cells incubated for 72 hrs by MTT assay. Format: functional, cell-based. In short, it runs like this:
as §1

Experiment [5] concerns NCI-H460. Nature of the experiment: Induction of membrane disruption in human NCI-H460 cells at 20 uM by LDH release assay. Format: functional, cell-based. In short, it runs like this:
(§2)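 NCI-H460 cells were plated at 1 × 10^4 cells/well in RPMI-1640 with 10% fetal calf serum and attached overnight. Compound or DMSO vehicle was added and incubated 24 or 72 h. Supernatant LDH was measured with the CytoTox 96 kit, absorbance at 490 nm, with kit lysis solution as positive control.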
In general terms: Release of lactate dehydrogenase indicates damage to the cell membrane.

Experiment [6] relates to NCI-H460. Nature of the experiment: Induction of membrane disruption in human NCI-H460 cells at 3 yo 5 fold cytotoxic IC50 level by LDH release assay. Type of experiment: functional, cell-based. In short, it runs like this:
as §2

Experiment [7] concerns NCI-H460. Nature of the experiment: Induction of apoptosis in human NCI-H460 cells assessed as caspase 3/7 activation at 26.1uM. Type of experiment: functional, cell-based. In short, it runs like this: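 NCI-H460 cells were plated at 1 × 10^4 cells/well in RPMI-1640 with 10% fetal calf serum and attached overnight. Compound or DMSO vehicle was added and incubated 24 or 72 h. Caspase 3/7 activity was read by Caspase-Glo 3/7 luminescence, with camptothecin 10 μg/mL as positive control. A result counted as active when caspase exceeded background plus two SD of the negative control without LDH release.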

Setting [8] is: Homo sapiens, NCI-H460, 72 h, read-out: IC50.

As to `O=C(O)C1=C[C@@H](O)[C@@H]2C[C@H]3[C@H](CCC/C=C/C=C/c4ccccc4)[C@H]4C=C[C@@H]1[C@@H]2[C@H]43`, the 50% inhibitory concentration (IC50) (usually the concentration that inhibits the measured activity by half) in experiment [1] (nci-h460) was “Not Active”. Further, the MIC (usually the smallest concentration in the dilution series that meets the test's criterion for growth inhibition) in experiment [2] was “inactive”. For the same compound, the result in experiment [3], in experiment [4] and in experiment [5] was inactive.

As to `CCCCCCCC[C@@H]1[C@H]2C=C[C@H]3C(C(=O)O)=C[C@H](O)[C@@H]4C[C@@H]1[C@@H]2[C@H]43` [BEILSCHMIEDIC ACID A], the IC50 in experiment [1] (setting [8]) is 6.1 µM. This compound showed a minimal inhibitory concentration (MIC) in experiment [2] (isolate 108, 24 h) of 10 µg/mL (≈ 29 µM). The result in experiment [3] and in experiment [4] was inactive.

Turning to `CCCCCCCC[C@@H]1[C@H]2C=C[C@H]3C(C(=O)O)=C[C@@H](O)[C@@H]4C[C@@H]1[C@@H]2[C@H]43` [BEILSCHMIEDIC ACID C], in experiment [1] (nci-h460), the IC50 result was “Not Active”. The MIC result in experiment [2] was “inactive”. Moreover, the outcome in experiment [3], in experiment [4] and in experiment [5] was inactive.

Regarding `O=C(O)C1=C[C@H](O)[C@@H]2C[C@H]3[C@H](CCC/C=C/C=C/c4ccccc4)[C@H]4C=C[C@@H]1[C@@H]2[C@H]43` [BEILSCHMIEDIC ACID I], the IC50 in experiment [1] (setting [8]) was found to be 5.5 µM. The compound also yielded a minimum inhibitory concentration (MIC) in experiment [2] (isolate 108, 24 h) of 12 µg/mL (≈ 29.8 µM). Besides, the outcome in experiment [3], in experiment [4] and in experiment [6] was inactive.

In the case of `O=C(O)C1=C[C@@H](O)[C@@H]2C[C@H]3[C@H](CCCCCc4ccccc4)[C@H]4C=C[C@@H]1[C@@H]2[C@H]43` [BEILSCHMIEDIC ACID K], the IC50 in experiment [1] (setting [8]) amounted to 5.9 µM. In addition, 11 µg/mL (≈ 29.1 µM) was the least that counted as inhibitory in experiment [2] (isolate 108, 24 h) (MIC). The result in experiment [3], in experiment [4] and in experiment [6] was inactive.

As to `O=C(O)C1=C[C@@H](O)[C@@H]2C[C@H]3[C@H](C/C=C/C=C/c4ccccc4)[C@H]4C=C[C@@H]1[C@@H]2[C@H]43` [BEILSCHMIEDIC ACID L], the IC50 in experiment [1] (setting [8]) amounted to 4.4 µM. In experiment [2] (isolate 108, 24 h), this compound came in with an MIC of 11 µg/mL (≈ 29.4 µM). Moreover, the result in experiment [3], in experiment [4] and in experiment [6] was inactive.

Regarding `O=C(O)C1=C[C@@H](O)[C@@H]2C[C@H]3[C@H](CCC/C=C\C=C\c4ccccc4)[C@H]4C=C[C@@H]1[C@@H]2[C@H]43` [BEILSCHMIEDIC ACID M], the IC50 in experiment [1] (setting [8]) stood at 8.7 µM. In experiment [2] (isolate 108, 24 h), this compound gave an MIC of 12 µg/mL (≈ 29.8 µM). In addition, the outcome in experiment [3], in experiment [4] and in experiment [6] was inactive. The result in experiment [7] was Active.

As to `O=C(O)C1=C[C@@H](O)[C@@H]2C[C@H]3[C@H](CCCC4C=CC(c5ccccc5)OO4)[C@H]4C=C[C@@H]1[C@@H]2[C@H]43` (stereo not given in full) [BEILSCHMIEDIC ACID N], in experiment [1] (setting [8]), the IC50 turned out to be 19 µM. In experiment [2] (isolate 108, 24 h), this compound registered an MIC of 13 µg/mL (≈ 29.9 µM). Besides, the result in experiment [3] and in experiment [4] was inactive.

As to `O=C(O)C1=C[C@@H](O)[C@@H]2C[C@H]3[C@H](CCCc4ccc(-c5ccccc5)o4)[C@H]4C=C[C@@H]1[C@@H]2[C@H]43` [BEILSCHMIEDIC ACID O], the IC50 result in experiment [1] (nci-h460) is “Not Active”. Besides, the lowest concentration to inhibit growth in experiment [2] (isolate 108, 24 h) (MIC) was 13 µg/mL (≈ 31.2 µM). For the same compound, the outcome in experiment [3], in experiment [4] and in experiment [5] was inactive.

In the case of `CC[C@@]1(O)C(=O)OCc2c1cc1n(c2=O)Cc2cc3ccccc3nc2-1` [CAMPTOTHECIN], the IC50 in experiment [1] (setting [8]) turned out to be 0.003 µM.
